Source: PubChem BioAssay
Shown are actives, neighbours in structure and some others; about 1.3% of the full set was active somewhere.
XiGFP reactiv – activators of X-chromosome reactivation in mouse fibroblasts; XiGFP mouse fibroblasts, % GFP-positive cells imaging, 3 d; cells co-treated with 5-aza-dC sensitizer; scaled so ellipticine positive control = 100%; activation, % at 7.58 µM; hit rate 0.055% among 360,000;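 active = mean normalized replicate activation at least 10% and every replicate at or above 10%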
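Material: XiGFP fibroblasts, SV40-immortalized; Buffer or medium: DMEM containing 5-aza-dC; Compound dosing: single point; Times: 3 days compound exposure.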
HNF4A DNA FP – change in binding of human HNF4 alpha to DNA. activity change, % at 10 µM. AID 1224865. P41235. HNF4a-FITC DNA binding, fluorescence polarization, 1 h. hit rate 0.3% among 360,000; in the data active = activity change above about 30%, passing the limit was not always enough
TPT1 inh – inhibitors of Candida albicans tRNA 2'-phosphotransferase TPT1. AID 1962. hit rate 0.81% among 300,000. inhibition, % at 5 µM. recombinant caTPT1, FP RNA substrate dephosphorylation;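 active = inhibition above the mean of all tested compounds plus 3 SD, set per screening campaign, cut at about 24% in these data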
CSN deneddyl inh – CSN deneddylation inhibition; Q92905; Purified CSN, SCF-Nedd8-OG deneddylation, fluorescence polarization; inhibition, % at 12.5 µM; hit rate 0.38% among 360,000;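 active = pattern-corrected inhibition above about 35%, with an unprinted fluorescence ratio check between 0.5 and 1.5, limit read from the data, passing the limit was not always enough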
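Assay system: purified human Csn5 enzyme expressed in HEK293T cells; measure: % inhibition; also added: SCFSkp2-Nedd8OG substrate at 10 nM final; technique: fluorescence polarization; times: reaction 90 min, room temperature; medium: Tris buffer pH 7.5, NaCl, DTT, Tween-20, trehalose, ovalbumin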
Rpn11 block – Rpn11 (human) deubiquitinase inhibition. O00487. human 26S proteasome, Ub4-pepOG fluorescence polarization; 20S core pre-blocked with epoxomicin. inhibition, % at 20 µM. hit rate 0.59% among 360,000. AID 588493;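 active = inhibition at 20 µM, scaled to each plate's controls, above about 33%, limit read from the data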
aDG glyco act – increases alpha dystroglycan glycosylation. hit rate 0.22% among 360,000. AID 624168. activation, % at 10 µM. Pro5-aDG cells, alpha-DG glycosylation AlphaScreen (IIH6); 0% Pro5, 100% B10-LARGE cell signal;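 active = activation of at least 8% versus controls, or a plate z-score of at least 8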;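 also: Pro5 are CHO cells carrying HIG-tagged alpha-DG that lacks glycosylation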
caTPT1 confirm – TPT1 (C. albicans) inhibition, confirmation | shares compounds with TPT1 inh | recombinant caTPT1, fluorescence polarization, RNase T1 coupled | inhibition, % at 5 µM | hit rate 74% among 2,400 | AID 2149;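 active = inhibition above the primary screen limit, the mean inhibition of all tested compounds plus 3 SD, cut at about 25% in these data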
RNase T1 inh – RNase T1 inhibition in TPT1 counter-screen. hit rate 83% among 2,400. shares compounds with TPT1 inh. RNase T1 cleavage, fluorescence polarization, 1536-well. AID 2153. inhibition, % at 5 µM;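 active = inhibition above the solvent-only control well mean plus 3 SD, limit set per screening run, cut at about 23% in these data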;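 also: inhibitors block cleavage so intact labeled substrate keeps polarization high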
Target sequence (P00651 whole entry, looked up): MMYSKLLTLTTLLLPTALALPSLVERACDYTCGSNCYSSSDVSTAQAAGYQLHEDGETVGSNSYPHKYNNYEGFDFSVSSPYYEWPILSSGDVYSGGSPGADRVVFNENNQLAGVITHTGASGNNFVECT
Rpn11 confirm – confirmation of human proteasome Rpn11 inhibitors; shares compounds with Rpn11 block; purified human 26S proteasome, Ub4-pepOG fluorescence polarization; proteasome pretreated with epoxomicin; inhibition, % at 20 µM; hit rate 29% among 1,900
MMP-2 counter-1 – blocks human MMP-2, flagging nonselective RPN11 hits | AID 602330 | shares compounds with Rpn11 block | inhibition, % at 20 µM | hit rate 4% among 1,900 | recombinant MMP-2, FRET peptide cleavage fluorescence;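 also: human MMP-2 activated beforehand with APMA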
Thrombin FP – thrombin (bovine) inhibition counter-screen | bovine thrombin cleavage of Ub4-pepOG, fluorescence polarization | inhibition, % at 20 µM | shares compounds with Rpn11 block | hit rate 13% among 1,900 | AID 602333;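 active = mean inhibition at least 40% at 20 µM, or signal 3 deviations below plate average, so some actives read negative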
Target sequence (P00735 whole entry, looked up): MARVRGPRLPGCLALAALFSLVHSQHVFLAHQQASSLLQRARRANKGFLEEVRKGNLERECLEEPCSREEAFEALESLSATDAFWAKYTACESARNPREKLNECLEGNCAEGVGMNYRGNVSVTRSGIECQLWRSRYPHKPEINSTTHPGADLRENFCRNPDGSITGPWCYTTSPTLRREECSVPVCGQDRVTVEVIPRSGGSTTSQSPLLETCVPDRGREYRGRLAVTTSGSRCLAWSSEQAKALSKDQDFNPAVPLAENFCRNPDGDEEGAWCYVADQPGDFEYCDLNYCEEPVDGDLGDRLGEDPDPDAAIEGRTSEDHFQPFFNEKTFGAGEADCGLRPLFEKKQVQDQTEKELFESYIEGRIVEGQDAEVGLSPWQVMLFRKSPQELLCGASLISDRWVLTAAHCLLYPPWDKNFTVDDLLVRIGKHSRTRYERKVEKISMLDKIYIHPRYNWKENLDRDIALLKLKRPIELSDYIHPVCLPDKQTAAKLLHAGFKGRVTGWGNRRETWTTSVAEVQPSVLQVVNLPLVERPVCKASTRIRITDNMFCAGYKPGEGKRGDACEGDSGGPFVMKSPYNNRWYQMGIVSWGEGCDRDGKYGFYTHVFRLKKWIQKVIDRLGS
CSN5 deneddyl – validation of inhibitors of human CSN-mediated cullin deneddylation | shares compounds with CSN deneddyl inh | Csn5 deneddylation of SCF-Nedd8OG, fluorescence polarization, 90 min | inhibition, % at 16.6 µM | hit rate 62% among 540 | AID 720654; in the data active = inhibition above about 50%
MMP-2 counter-2 – counter-screen for CSN deneddylation inhibitors: human MMP-2 inhibition. hit rate 33% among 540. inhibition, % at 16.6 µM. recombinant MMP-2, FRET substrate fluorescence, 60 min. shares compounds with CSN deneddyl inh;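 active = corrected plate-normalized z-score of 5 or more, or -5 or less, or inhibition of 15% or more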
Thrombin cntr – counter-screen for CSN deneddylation inhibitors: bovine thrombin inhibition | shares compounds with CSN deneddyl inh | bovine thrombin cleavage of Ub4-pepOG, fluorescence polarization | inhibition, % at 16.6 µM | hit rate 49% among 540;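 active = inhibition at or above a set limit, with a fluorescence interference ratio between 0.5 and a set maximum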
A number is an active result. Rule as the data show it, unless noted: active = inhibition above about 40%; inactive = the rest.

What do the screens show for `CCCCN1C(=O)/C(=C/c2ccc(N(C)C)cc2)C(=O)N(Cc2ccco2)C1=O`?
HNF4A DNA FP: inactive; TPT1 inh: 149.6; CSN deneddyl inh: 131.9; aDG glyco act: inactive; caTPT1 confirm: 109.9; RNase T1 inh: 116.0; CSN5 deneddyl: 85.8; MMP-2 counter-2: inactive; Thrombin cntr: inactive

Results for CCc1ccccc1N1C(=O)NC(=O)/C(=C\c2cc(C)n(C)c2C)C1=O ?
XiGFP reactiv: inactive; HNF4A DNA FP: inactive; TPT1 inh: inactive; CSN deneddyl inh: inactive; Rpn11 block: inactive; aDG glyco act: inactive

How did COC(=O)[C@@H]1[C@@H](CO)[C@@H]2Cn3c(ccc(-c4ccc(F)cc4)c3=O)[C@H]1N2Cc1cccnc1 do in these assays?
XiGFP reactiv: inactive

Results for O=c1[nH]c(=S)[nH]c(O)c1N=Nc1ccc2c(c1)OCCO2 ?
XiGFP reactiv: inactive; HNF4A DNA FP: 48.2; TPT1 inh: 25.3; CSN deneddyl inh: inactive; Rpn11 block: 77.1; aDG glyco act: inactive; caTPT1 confirm: 35.4; RNase T1 inh: 48.4; Rpn11 confirm: inactive; MMP-2 counter-1: inactive; Thrombin FP: 44.9

What do the screens show for `CCCNC(=O)[C@@H]1[C@@H](CO)[C@@H]2Cn3c(cccc3=O)[C@H]1N2CCC`?
XiGFP reactiv: inactive

Results for CC(C)c1ccc(N2C(=O)NC(=O)/C(=C/C=C/c3ccco3)C2=O)cc1 ?
XiGFP reactiv: inactive; HNF4A DNA FP: 65.6; TPT1 inh: 102.2; CSN deneddyl inh: 135.4; aDG glyco act: inactive; caTPT1 confirm: 69.6; RNase T1 inh: 72.4; CSN5 deneddyl: inactive; MMP-2 counter-2: inactive; Thrombin cntr: 51.5

Results for COc1cc(/C=C/c2nc3ccccc3c(=O)n2-c2cccc(O)c2)ccc1O ?
XiGFP reactiv: inactive; HNF4A DNA FP: inactive; TPT1 inh: 33.8; CSN deneddyl inh: inactive; Rpn11 block: 92.9; aDG glyco act: inactive; caTPT1 confirm: 50.3; RNase T1 inh: 53.8; Rpn11 confirm: inactive; MMP-2 counter-1: inactive; Thrombin FP: inactive

What do the screens show for `CCN(CC)c1ccc(/C=C2/C(=O)NC(=O)N(CC3CCCO3)C2=O)cc1` (stereo not given)?
HNF4A DNA FP: inactive; TPT1 inh: inactive; CSN deneddyl inh: inactive; Rpn11 block: inactive; aDG glyco act: inactive

What do the screens show for `CCc1ccc(N2C(=O)NC(=O)/C(=C\C=C\c3ccco3)C2=O)cc1`?
XiGFP reactiv: inactive; HNF4A DNA FP: inactive; TPT1 inh: 57.5; CSN deneddyl inh: 86.0; aDG glyco act: inactive; caTPT1 confirm: 51.1; RNase T1 inh: 68.0; CSN5 deneddyl: inactive; MMP-2 counter-2: inactive; Thrombin cntr: inactive

What do the screens show for `O=C1NC(=O)N(Cc2ccc(F)cc2)C(=O)/C1=C\C=C\c1ccco1`?
XiGFP reactiv: inactive; HNF4A DNA FP: inactive; TPT1 inh: 90.2; CSN deneddyl inh: 99.3; aDG glyco act: inactive; caTPT1 confirm: 48.3; RNase T1 inh: 62.6; CSN5 deneddyl: 72.5; MMP-2 counter-2: inactive; Thrombin cntr: 17.1

How did COC(=O)[C@@H]1[C@@H](CO)[C@@H]2Cn3c(ccc(-c4ccccc4)c3=O)[C@H]1N2CCc1ccccc1 do in these assays?
XiGFP reactiv: inactive

Results for Cn1c(O)c(/C=C/C=Nc2ccccc2)c(=O)n(C)c1=S ?
XiGFP reactiv: inactive; HNF4A DNA FP: 95.0; TPT1 inh: 133.7; CSN deneddyl inh: 75.0; Rpn11 block: 118.1; aDG glyco act: inactive; caTPT1 confirm: 66.6; RNase T1 inh: 74.3; Rpn11 confirm: 113.0; MMP-2 counter-1: inactive; Thrombin FP: active; MMP-2 counter-2: -100.4; Thrombin cntr: inactive

Results for Cn1c(O)c(/C=N/N2CCOCC2)c(=O)n(-c2ccccc2)c1=S ?
XiGFP reactiv: inactive; HNF4A DNA FP: inactive; TPT1 inh: inactive; CSN deneddyl inh: inactive; Rpn11 block: inactive; aDG glyco act: inactive

How did Cc1ccccc1-c1ccc([C@@H]2[C@@H](CO)N3CCCCN(C(=O)Cc4ccccn4)C[C@@H]23)cc1 do in these assays?
XiGFP reactiv: inactive

How did COc1ccccc1-n1c(/C=C/c2ccc(O)cc2)nc2ccccc2c1=O do in these assays?
XiGFP reactiv: inactive; HNF4A DNA FP: inactive; TPT1 inh: inactive; CSN deneddyl inh: inactive; Rpn11 block: inactive; aDG glyco act: inactive

What do the screens show for `Cn1cccc1/C=C1/C(=O)NC(=S)N(Cc2ccc(F)cc2)C1=O`?
XiGFP reactiv: inactive; HNF4A DNA FP: inactive; TPT1 inh: inactive; CSN deneddyl inh: inactive; Rpn11 block: inactive; aDG glyco act: inactive

What do the screens show for `CCN(CC)c1ccc(/C=C2\C(=O)NC(=O)N(Cc3ccco3)C2=O)cc1`?
XiGFP reactiv: inactive; HNF4A DNA FP: inactive; TPT1 inh: 37.8; CSN deneddyl inh: 53.9; Rpn11 block: inactive; aDG glyco act: inactive; caTPT1 confirm: 93.1; RNase T1 inh: 111.7; CSN5 deneddyl: 85.0; MMP-2 counter-2: inactive; Thrombin cntr: inactive

How did Cc1cc(C)cc(N2C(=O)NC(=O)/C(=C\C=C\c3ccco3)C2=O)c1 do in these assays?
XiGFP reactiv: inactive; HNF4A DNA FP: inactive; TPT1 inh: 46.8; CSN deneddyl inh: 58.9; Rpn11 block: inactive; aDG glyco act: inactive; caTPT1 confirm: 44.9; RNase T1 inh: 61.6; CSN5 deneddyl: 58.9; MMP-2 counter-2: inactive; Thrombin cntr: 24.2
